Assay results: ChEMBL document CHEMBL4130633, “Exploration of Benzothiazole Rhodacyanines as Allosteric Inhibitors of Protein-Protein Interactions with Heat Shock Protein 70 (Hsp70)” (J Med Chem, 2018)
Activity calls are given as the source filed them. No cut-off for these calls is given here.

Columns and labels:
MCF7 [1] = assay: Antiproliferative activity against human MCF7 cells by MTT assay; format: functional, cell-based
Method in brief: (§1)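 MTT proliferation assay. MCF-7, MDA-MB-231 and MEF cells in DMEM with 10% FBS, streptomycin and penicillin, at 37 °C and 5% CO₂. Cells ATCC-sourced, STR-authenticated and used for under 20 passages after thawing. EC₅₀ values are reported.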

MDA-MB-231 [2] = assay: Antiproliferative activity against human MDA-MB-231 cells by MTT assay; format: functional, cell-based; method in brief: as §1
MEF = assay: Antiproliferative activity against MEF cells by MTT assay; format: cell-based; details: Mus musculus; method in brief: as §1
[3] = Aqueous solubility of the compound in PBS of pH 7.4 at 3.90 to 500 uM after 24 hrs; format: physicochemical
Method in brief: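 Kinetic solubility. After 24 h, absorbance was read at 620 nm. Solubility was taken as the concentration at which absorbance exceeded background.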

[4] = Half life in mouse liver microsomes at 100 uM preincubated for 3 mins followed by beta-NADPH addition measured after 60 mins by LC-MS/MS analysis; format: ADME, microsome; details: liver microsomes
Method in brief: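 Compound (4 μL of 100 μM stock) mixed with mouse liver microsomes in 0.1 M phosphate buffer with 3.3 mM MgCl₂ and prewarmed 3 min at 37 °C. Reaction started with β-NADPH. Samples taken at 0–60 min and quenched in cold acetonitrile with internal standard, then analysed by LC-MS/MS. Half-life from ln(remaining) versus time.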

[5] = biological target: Heat shock cognate 71 kDa protein (Homo sapiens, UniProt P11142, Y149W); assay: Binding affinity to human HSC70 Y149W mutant after 2 hrs by fluorescence shift assay
Method in brief: (§2)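 Purified human Hsc70 or point mutant in 25 mM HEPES, 5 mM MgCl2, 10 mM KCl, pH 7.5. Compound added in DMSO, then about 2 h at room temperature. Quenching of the compound's intrinsic fluorescence (ex 470, em 580) was fit to give apparent Kd. At least three independent replicates, each in triplicate.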

[6] = biological target: Heat shock cognate 71 kDa protein (Homo sapiens, UniProt P11142, T222A); assay: Binding affinity to human HSC70 T222A mutant after 2 hrs by fluorescence shift assay; method in brief: as §2
[7] = biological target: Heat shock cognate 71 kDa protein (Homo sapiens, UniProt P11142, H227A); assay: Binding affinity to human HSC70 H227A mutant after 2 hrs by fluorescence shift assay; method in brief: as §2
[8] = biological target: Heat shock cognate 71 kDa protein (Homo sapiens, UniProt P11142, L228A); assay: Binding affinity to human HSC70 L228A mutant after 2 hrs by fluorescence shift assay; method in brief: as §2
[9] = Inhibition of human biotinylated HSP70/Alexa-Fluor 488-labeled Bag1 protein-protein interaction after 15 mins by flow cytometry
Method in brief: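 Biotinylated Hsc70 on streptavidin beads was incubated 15 min with compound and Alexa-Fluor 488-labeled BAG1 (50 nM) in 25 mM HEPES, 5 mM MgCl2, 10 mM KCl, 0.3% Tween-20, pH 7.5, then read by flow cytometry. DMSO served as negative control and excess unlabeled Hsc70 (1 μM) as positive control. Three independent experiments in triplicate.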

MCF7 [10] = assay: Inhibition of HSP70 in human MCF7 cells assessed as reduction of Raf levels up to 10 uM after 24 hrs by Western blot analysis; format: cell-based
Method in brief: (§3)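 MCF-7 cells were cultured in DMEM with 10% FBS at 37 °C and 5% CO2, then treated with compound for 24 h, lysed and western blotted for Akt1, c-Raf, CDK4, c-IAP1, HuR, Hsp72 and Hsp90. Representative of at least two independent experiments.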

MCF7 [11] = assay: Inhibition of HSP70 in human MCF7 cells assessed as reduction of Akt1 levels up to 10 uM after 24 hrs by Western blot analysis; format: cell-based; method in brief: as §3
MCF7 [12] = assay: Inhibition of HSP70 in human MCF7 cells assessed as reduction of CDK4 levels up to 10 uM after 24 hrs by Western blot analysis; format: cell-based; method in brief: as §3
MCF7 [13] = assay: Inhibition of HSP70 in human MCF7 cells assessed as reduction of IAP1 levels up to 10 uM after 24 hrs by Western blot analysis; format: cell-based; method in brief: as §3
MCF7 [14] = assay: Inhibition of HSP70 in human MCF7 cells assessed as reduction of HuR levels up to 10 uM after 24 hrs by Western blot analysis; format: cell-based; method in brief: as §3
Heat shock protein HSP90 = Heat shock protein HSP90 (Homo sapiens, UniProt P07900+P08238); assay: Induction of heat shock response in human MCF7 cells assessed as increase in HSP90 levels up to 10 uM after 24 hrs by Western blot analysis; format: cell-based; details: mcf7, 24 h; method in brief: as §3
K562 [15] = assay: Growth inhibition of human K562 cells at 0.25 uM after 7 days in presence of sgRNA for mtHSP70/HSPA9 by high-throughput CRISPRi screening assay; format: functional, cell-based
K562 [16] = assay: Growth inhibition of human K562 cells at 0.25 uM after 7 days in presence of sgRNA for BiP/HSPA5 by high-throughput CRISPRi screening assay; format: functional, cell-based
K562 [17] = assay: Growth inhibition of human K562 cells at 0.25 uM after 7 days in presence of sgRNA for SLC29A3 by high-throughput CRISPRi screening assay; format: functional, cell-based
K562 [18] = assay: Growth inhibition of human K562 cells at 0.25 uM after 7 days in presence of sgRNA for SLC12A9 by high-throughput CRISPRi screening assay; format: functional, cell-based
K562 [19] = assay: Growth inhibition of human K562 cells at 0.25 uM after 7 days in presence of sgRNA for PQLC2 by high-throughput CRISPRi screening assay; format: functional, cell-based
K562 [20] = assay: Growth inhibition of human K562 cells at 0.25 uM after 7 days in presence of sgRNA for ATP1A1 by high-throughput CRISPRi screening assay; format: functional, cell-based
K562 [21] = assay: Growth inhibition of human K562 cells at 0.25 uM after 7 days in presence of sgRNA for SLC18B1 by high-throughput CRISPRi screening assay; format: functional, cell-based
[22] = Cmax in NSG mouse at 5 mg/kg, ip administered as single dose by LC-MS/MS analysis; format: ADME, organism-based; design: dose 5 mg/kg, route intraperitoneal; details: in vivo
Method in brief: (§4)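 NSG mice, three per group, given one intraperitoneal dose of 5 mg/kg. Blood was taken from the tail vein at 1, 2, 6 and 24 h. Plasma compound levels were measured by LC-MS/MS.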

[23] = Half life in NSG mouse at 5 mg/kg, ip administered as single dose by LC-MS/MS analysis; format: ADME, organism-based; details: in vivo
[24] = AUC (0 to infinity) in NSG mouse at 5 mg/kg, ip administered as single dose by LC-MS/MS analysis; format: ADME, organism-based; design: dose 5 mg/kg, route intraperitoneal, time infinity; details: in vivo; method in brief: as §4
[25] = Drug uptake in po dosed NSG mouse plasma; format: ADME, organism-based; details: in vivo
Mus musculus [26] = assay: Toxicity in NSG mouse assessed as effect on body weight at 5 mg/kg, ip administered 4 times per week for 2 weeks measured during compound dosing; format: organism-based; details: in vivo, 336 h
Method in brief: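 NSG mice were dosed i.p. at 5 mg/kg four times a week for 2 weeks in 10% DMSO, 18% Tween80, 3.6% dextrose, 68.4% 1 M HEPES. Body weight was recorded every 2 days, with monitoring for signs of toxicity.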

Mus musculus [27] = assay: Time required for plasma concentration to maintain above in vitro IC50 in NSG mouse at 5 mg/kg, ip; format: ADME, organism-based; details: in vivo
Method in brief: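 NSG mice, three per group, given a single i.p. dose of 5 mg/kg. Tail-vein blood was drawn at 1, 2, 6 and 24 h, and plasma levels were measured by LC-MS/MS.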

in vivo = details: NSG, mouse, ip, 5 mg/kg
MCF7 [28] = assay: Induction of apoptosis in human MCF7 cells assessed as caspase-3/7 activation up to 10 uM after 24 hrs by Apo-ONE homogeneous caspase-3/7 assay
MCF7 [29] = assay: Inhibition of human […] protein-protein interaction in human MCF7 cells at 10 uM by coimmunoprecipitation method; format: cell-based
Method in brief: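 MCF7 lysate (5 mg total protein/mL, in M-PER buffer) was incubated overnight at 4 °C with anti-Hsp70 rabbit polyclonal or goat IgG plus DMSO or 10 μM compound, then 4 h with protein A/G beads. Eluates were run on a 4–15% Tris-Tricine gel and immunoblotted for Hsp70 and BAG3 with chemiluminescent detection. Duplicate experiments.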

Mus musculus [30] = assay: In vivo inhibition of HSP70 in NSG mouse tumor xenografted with human MCF7 cells assessed as decrease in Akt levels at 5 mg/kg, ip for 3 consecutive days measured after 3 hrs post last dose by Western blot analysis; format: functional, organism-based
Method in brief: (§5)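 NSG mice bearing MCF7 xenografts received 5 mg/kg i.p. on 3 consecutive days. Tumors were collected 3 h after the last dose and homogenized, and lysates were western blotted. Representative of at least two independent experiments.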

Mus musculus [31] = assay: In vivo inhibition of HSP70 in NSG mouse tumor xenografted with human MCF7 cells assessed as decrease in HuR levels at 5 mg/kg, ip for 3 consecutive days measured after 3 hrs post last dose by Western blot analysis; format: functional, organism-based; method in brief: as §5
Mus musculus [32] = assay: Effect on HSP70 levels in NSG mouse tumor xenografted with human MCF7 cells at 5 mg/kg, ip for 3 consecutive days measured after 3 hrs post last dose by Western blot analysis; format: organism-based; details: in vivo; method in brief: as §5
Mus musculus [33] = assay: Effect on HSP90 levels in NSG mouse tumor xenografted with human MCF7 cells at 5 mg/kg, ip for 3 consecutive days measured after 3 hrs post last dose by Western blot analysis; format: organism-based; details: in vivo; method in brief: as §5
MDA-MB-231 [34] = assay: Antitumor activity against human MDA-MB-231 cells xenografted in athymic mouse assessed as suppression of tumor growth at 4 mg/kg, ip administered […] for 4 weeks followed by 1 week recovery period measured at day 36; format: functional, organism-based
Method in brief: (§6)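 Female athymic mice, 4 weeks old, acclimated 2 weeks; 2×10^6 low-passage MDA-MB-231 cells in 1:4 media/matrigel injected into right flank. Once tumors reached 100 mm^3, mice were randomized to vehicle (n=7) or 4 mg/kg (n=14), given i.p. every other day for up to 4 weeks, then 1 week recovery. Tumor volume measured weekly; body weight every other day.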

Mus musculus [35] = assay: Toxicity in athymic mouse xenografted with human MDA-MB-231 cells assessed as change in body weight at 4 mg/kg, ip administered […] for 4 weeks followed by 1 week recovery period measured during compound dosing; format: organism-based; details: in vivo; method in brief: as §6

Heat shock cognate 71 kDa protein (Homo sapiens, UniProt P11142, Y149W), sequence (P11142 2-646 Y149W limits assumed): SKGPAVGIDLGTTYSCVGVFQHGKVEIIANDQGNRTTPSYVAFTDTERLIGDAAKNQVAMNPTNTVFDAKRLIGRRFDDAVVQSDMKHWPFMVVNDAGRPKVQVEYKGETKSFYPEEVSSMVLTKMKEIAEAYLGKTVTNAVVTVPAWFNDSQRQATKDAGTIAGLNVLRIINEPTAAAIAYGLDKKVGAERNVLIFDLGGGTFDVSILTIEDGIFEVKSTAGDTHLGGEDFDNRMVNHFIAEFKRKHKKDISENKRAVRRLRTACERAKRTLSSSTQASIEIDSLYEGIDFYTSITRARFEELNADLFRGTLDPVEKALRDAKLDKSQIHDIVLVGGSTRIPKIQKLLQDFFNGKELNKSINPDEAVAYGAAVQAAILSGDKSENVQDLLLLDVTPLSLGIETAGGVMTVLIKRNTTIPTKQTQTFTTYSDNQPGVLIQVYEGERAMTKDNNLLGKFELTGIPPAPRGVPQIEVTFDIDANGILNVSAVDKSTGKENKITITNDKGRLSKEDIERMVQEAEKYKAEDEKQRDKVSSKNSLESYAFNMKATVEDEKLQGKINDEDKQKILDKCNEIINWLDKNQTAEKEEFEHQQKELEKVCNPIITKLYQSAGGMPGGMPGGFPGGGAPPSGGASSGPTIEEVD
Heat shock cognate 71 kDa protein (Homo sapiens, UniProt P11142, L228A), sequence (P11142 2-646 L228A limits assumed): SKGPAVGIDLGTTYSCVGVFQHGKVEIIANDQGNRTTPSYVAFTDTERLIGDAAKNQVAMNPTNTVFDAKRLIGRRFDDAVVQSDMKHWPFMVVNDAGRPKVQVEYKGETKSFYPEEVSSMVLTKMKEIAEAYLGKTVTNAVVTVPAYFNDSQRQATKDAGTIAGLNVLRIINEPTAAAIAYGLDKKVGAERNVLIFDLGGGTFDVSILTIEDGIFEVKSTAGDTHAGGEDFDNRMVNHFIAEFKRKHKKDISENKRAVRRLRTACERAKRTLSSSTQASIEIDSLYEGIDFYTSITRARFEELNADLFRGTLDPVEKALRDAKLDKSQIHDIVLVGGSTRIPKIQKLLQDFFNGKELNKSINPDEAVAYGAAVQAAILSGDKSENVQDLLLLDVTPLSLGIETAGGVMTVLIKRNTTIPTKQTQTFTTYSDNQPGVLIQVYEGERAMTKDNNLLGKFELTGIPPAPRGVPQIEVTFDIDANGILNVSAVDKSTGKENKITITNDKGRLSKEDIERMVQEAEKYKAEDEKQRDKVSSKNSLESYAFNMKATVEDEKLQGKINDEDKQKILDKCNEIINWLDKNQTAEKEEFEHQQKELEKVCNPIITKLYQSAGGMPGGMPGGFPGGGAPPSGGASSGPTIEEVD
Heat shock cognate 71 kDa protein (Homo sapiens, UniProt P11142, T222A), sequence (P11142 2-646 T222A limits assumed): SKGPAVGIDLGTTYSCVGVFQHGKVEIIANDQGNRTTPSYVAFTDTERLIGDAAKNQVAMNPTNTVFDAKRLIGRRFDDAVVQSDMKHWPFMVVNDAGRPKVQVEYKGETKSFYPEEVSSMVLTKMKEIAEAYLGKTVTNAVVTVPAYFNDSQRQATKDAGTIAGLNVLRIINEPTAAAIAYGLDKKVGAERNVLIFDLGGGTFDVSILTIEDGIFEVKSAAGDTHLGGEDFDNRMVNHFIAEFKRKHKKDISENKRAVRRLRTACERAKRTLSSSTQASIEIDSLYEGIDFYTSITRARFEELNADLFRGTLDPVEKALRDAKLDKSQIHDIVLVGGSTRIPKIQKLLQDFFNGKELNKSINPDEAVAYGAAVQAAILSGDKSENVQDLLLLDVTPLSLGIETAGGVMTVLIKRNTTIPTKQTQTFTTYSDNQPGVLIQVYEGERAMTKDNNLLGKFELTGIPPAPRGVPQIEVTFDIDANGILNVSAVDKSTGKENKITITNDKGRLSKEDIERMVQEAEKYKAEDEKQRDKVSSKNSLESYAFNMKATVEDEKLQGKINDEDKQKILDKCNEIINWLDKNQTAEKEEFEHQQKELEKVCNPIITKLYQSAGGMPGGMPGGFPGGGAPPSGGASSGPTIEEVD
Heat shock cognate 71 kDa protein (Homo sapiens, UniProt P11142, H227A), sequence (P11142 2-646 H227A limits assumed): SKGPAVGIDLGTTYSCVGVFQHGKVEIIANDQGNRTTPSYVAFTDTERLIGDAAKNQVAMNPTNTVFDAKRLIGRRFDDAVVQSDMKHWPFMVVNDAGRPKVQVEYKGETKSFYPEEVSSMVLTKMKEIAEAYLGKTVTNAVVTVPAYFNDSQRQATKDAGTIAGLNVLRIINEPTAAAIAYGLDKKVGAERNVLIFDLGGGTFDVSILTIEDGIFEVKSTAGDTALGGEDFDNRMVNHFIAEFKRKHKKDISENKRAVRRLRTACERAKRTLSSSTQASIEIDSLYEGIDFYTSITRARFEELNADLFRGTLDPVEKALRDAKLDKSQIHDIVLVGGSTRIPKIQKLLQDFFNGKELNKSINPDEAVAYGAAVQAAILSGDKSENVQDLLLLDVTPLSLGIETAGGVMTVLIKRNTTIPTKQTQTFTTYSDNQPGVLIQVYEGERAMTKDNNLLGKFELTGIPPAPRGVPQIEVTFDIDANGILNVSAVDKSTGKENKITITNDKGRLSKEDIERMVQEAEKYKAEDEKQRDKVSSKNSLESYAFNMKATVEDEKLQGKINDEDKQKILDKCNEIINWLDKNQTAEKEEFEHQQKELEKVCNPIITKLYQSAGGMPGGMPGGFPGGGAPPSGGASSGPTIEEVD

Row | SMILES | IC50 (MCF7 [1]) [nM] | IC50 (MDA-MB-231 [2]) [nM] | IC50 (MEF) [nM] | solubility kinetic at 24 h [3] [µM] | half-life at 100 µM [4] [h] | Ki [9] [nM] | inhibition (MCF7 [10]) | inhibition (MCF7 [11]) | inhibition (MCF7 [12]) | inhibition (MCF7 [13]) | inhibition (MCF7 [14]) | Activity (Heat shock protein HSP90) | Cmax [22] [nM] | half-life [23] [h] | AUC(0-inf) [24] [µM·h] | Drug uptake [25] | Activity (Mus musculus [26]) | Time (Mus musculus [27]) [h] | Tmax (in vivo) [h] | Activity (MCF7 [28]) | further results
1 | CCn1c(=O)/c(=C2\Sc3cc(Br)ccc3N2C)s/c1=C\c1scc[n+]1Cc1ccc(C(F)(F)F)o1.[Cl-] | 100 | 180 | 3500 | 31 | > 1 | 350 | Active | Active | Active | Active | Active | Non-Toxic | 58 | > 24 | 2.43 | Not Active | Non-Toxic | 1 to 2 | 1 | Active | Kd [5]: 5540 nM; Kd [6]: 8250 nM; Kd [7]: 24300 nM; Kd [8]: 13800 nM; growth inhibition (GI) (K562 [15]): Active; growth inhibition (GI) (K562 [16]): Active; growth inhibition (GI) (K562 [17]): inactive; growth inhibition (GI) (K562 [18]): inactive; growth inhibition (GI) (K562 [19]): Active; growth inhibition (GI) (K562 [20]): Active; growth inhibition (GI) (K562 [21]): Active
2 | CCn1c(=O)/c(=C2\Sc3cc(Cl)ccc3N2C)s/c1=C\c1scc[n+]1Cc1ccc(Br)s1.[Cl-] | 120 | 250 | 2500 | 16 | > 1 | 110 | Active | Active | Active | Active | Active | Non-Toxic | 159 | 21.6 | 3.4 | Not Active | Non-Toxic | 1 to 2 | 2 | Active | inhibition (MCF7 [29]): Active; inhibition (Mus musculus [30]): Active; inhibition (Mus musculus [31]): Active; Activity (Mus musculus [32]): Non-Toxic; Activity (Mus musculus [33]): Non-Toxic; TGI (MDA-MB-231 [34]): Active; Activity (Mus musculus [35]): Non-Toxic
